System: MS2 coat protein
Experiment: apparent Kd, MS2 coat protein; higher = weaker binding; RNA-MaP array; FMN 200 µM where present
Summary of the method: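 Each design was made on Illumina sequencing-chip clusters by stalled E. coli RNA polymerase and titrated with SNAP-549-labelled MS2 coat protein from 0.7 or 1.5 nM, doubling to 3 µM, in the absence and then the presence of constant ligand. The buffer was 100 mM Tris-HCl pH 7.5, 80 mM KCl, 4 mM MgCl2, BSA, DTT, yeast tRNA and Tween-20. The apparent Kd is the median of filtered per-cluster fits of binding curves, with green signal normalised to red-channel RNA signal and control-cluster median Fmax.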

[1] = designed as: OFF switch for flavin mononucleotide, no ligand
[2] = ligand present: flavin mononucleotide, designed as: OFF switch for flavin mononucleotide
[3] = designed as: ON switch for flavin mononucleotide, no ligand
[4] = ligand present: flavin mononucleotide, designed as: ON switch for flavin mononucleotide

Sequence	apparent Kd [1]	apparent Kd [2]	apparent Kd [3]	apparent Kd [4]
CAGCGAAAGCUGAAUCUGUAGAGAGAGGAUAUACGUCAUAAGGUGCAAACAUGAGGAUCACCCAUGUAGAAGGCUCUCUACAGU	55.8 nM	460 nM		
GUCAGCUCGUGAGGAUAUACAACACUGCUUCGGCAGUGUAUUAAGAUCACAUGAGGAUCACCCAUGUAGAAGGCACUAGCUGAU	13.9 nM	256 nM		
UAUUUUAACUAAGGAUAUCUAUAUUAUUUUGAAACAUGAGGAUCACCCAUGUUCAUGGGAUUAUAAGAGAAGGUAGAUGAAUAA			27.5 nM	11.7 nM
AGAUAGUCAGGAUAUACAUGGAUGAUACACGUAUUUCCACUACAUGAGGAUCACCCAUGUAGAAGGGACUAUCA	27.6 nM	15.1 nM		
UGCAUGUAAGGAUAUGCAUCCGCCAAAGAACCGGCGCCACAGCAGAAGGUACAUGAGGAUCACCCAUGUGUCCC	15.1 nM	29.1 nM		
AGCUGUGGCCGAGGAUAUCUGAACUCAAUAACCGAAAUAUAAUCGGACAUGAGGAUCACCCAUGUAGAGAAGGCGGUCUCAGCA	34 nM	56.5 nM		
GCCAUCGCAUGAGGAUAUGCUCCCGUUUCGGGAGCAGAAGGCAUGUCAUAAGACAUGAGGAUCACCCAUGUAGUUUAGAUGGCA			234 nM	11.1 nM
AUCAGCUCGUCAGGAUAUACGUCGUGGUAAGAUCACAUGAGGAUCACCCAUGUAGAAGGGACGAGCUGAUAAGCACGAAAGUGC	745 nM	47.1 nM		
ACCAGCUCGUCAGGAUAUACGUCACUGCGUCAGCAGUGUGGUAAGAUCACAUGAGGAUCACCCAUGUAGAAGGGACGAGCUGAU	13.3 nM	245 nM		
GUGAAGUAAGGAUAUACAUGAGGAUCACCCAUGUAAGGGAAGGUGAUGGGAGUAGAUAGUAGAAGGUACGAGGA	120 nM	81.9 nM		
GGAUCGAAAGUGAGGAUAUGCUGGUCCUUGGAUCAGCAGAAGGCACAUGAGGAUCACCCAUGUUUCCACGGUCC	19.5 nM	91 nM		
UUUAUAAUAAGAUCAAUUAAUUAACAUGAGGAUCACCCAUGUGAGGAUAUCAGCUCGUGUAGAGCUGAGAAGGCACAAUAUAAG	43.8 nM	69.3 nM		
AAAACAUGAGGAUCACCCAUGUAAAGAACGCUUAAUAGAUCUGAGGAUAUACUAGAAUUUAGGUAGUAGAAGGCAGUGGGUACA			46.6 nM	30.7 nM
GAUCUGACAGGAUAUACAUGAGGAUCACCCAUGUGCGAGCUAGCGAAAGCUAGCUUAGGUAGAAGGGUCAGAUC	12.2 nM	18.1 nM		
GUCAUACAUGAGGAUCACCCAUGUGAGGAUAUGAGUGGUGCUGAUAGGUCGGCACCACUCAGAAGGCGCAUGAU	77.1 nM	293 nM		
CGCCUGCGUAGAAUUAGCAGCUGACAGGAUAUGACAUGAGGAUCACCCAUGUGAAAUAAGAAGAGUCAGAAGGGUCACGACGCG	10.8 nM	8.77 nM		
CUCUUGUGAGGAUAUCGAAGAAAAGAAAAGAAAGAAAAGAACGAGAAGGCACAUGAGGAUCACCCAUGUAAGAA	57.2 nM	171 nM		
UCCAGACAUGAGGAUCACCCAUGUGAGGAUAUGAUGCGAUCGUCGAAAGACGAUAGCAUCAGAAGGCACGUAUG	33.7 nM	48.3 nM		
CGGAUGUCAGGAUAUACGAACAUGUCGCCAGAUGUCAUGGUACAUGAGGAUCACCCAUGUAGAAGGGAGGUGGU	160 nM	331 nM		

Sequence	apparent Kd [1]	apparent Kd [2]	apparent Kd [3]	apparent Kd [4]
GCGAUGUUAGGAUAUUGCAUGUAGUGGGUUCCCAGCUGCGUUAAGAAGGGACAUGAGGAUCACCCAUGUGAUGA	497 nM	384 nM		
AGGGCGAAAUGGCUCUAUGAGAUGAGAAGGGUAGGAGGGUGGAAGUACAUGAGGAUCACCCAUGUACAGGAUAUCAUGCCGAUU	6.42 nM	6.4 nM		
GAUUCGGGAGGAUAUACAUGAGGAUCACCCAUGUGUUUUUUAUGUGUUAUGUUAUCAUGUAGAAGGUUUGGGUC	151 nM	195 nM		
GGAUAGGACAGAGGAUAUACGUGCUAGAGAUCCUAGCAAAAUUUCCUCACAUGAGGAUCACCCAUGUAGAAGGCUGUCCUAUCG	15.5 nM	417 nM		
UCUGGUCGAGGAUAUACAUGAGGAUCACCCAUGUUGAUCAAGCGACUUCGGUCGCAAUGUAGAAGGCGACCAGA	627 nM	182 nM		
CUCGUGUCGGAGGAUAUCCAGCGCGAAAAUAAAGGAGAAGGCCGCACAUGAGGAUCACCCAUGUAACAUGGUCC	56.2 nM	76.4 nM		
UUAAAUCAUGUAGGAUAUGCAUGGCGAAGCUACGCAGAAGGACAUGAGGAUCACCCAUGUUAAAGCUACCGAGUUCGGUGGCAA	116 nM	156 nM		
CAAUUACAUGAGGAUCACCCAUGUCAGGAUAUGCGAAUUACCAGAUGAAACUUAAUAAGCAGAAGGGACUACAA	36.3 nM	49.6 nM		
UCGUGAAGGAUAGGAUAUGGACAUGAGGAUCACCCAUGUACAUGGGAAUGUAUACUGAAUUUGUACUAGAAGGGUUACAUAAAU	49.8 nM	36.6 nM		
GGGCCCGAGGUGAGGAUAUUGUGCAUGGCGAGUGACAAGAAGGUACAUGAGGAUCACCCAUGUGAUACCGACCU	451 nM	371 nM		
CCACAUGAGGAUCACCCAUGUAGGAUAAAUCACGGCUUGGCACAGGAUAUACGGAGCGACGGAUCGUAGAAGGGUGCACUCGGC			8.37 nM	6.07 nM
GCUGACGAUGUAGGAUAUCAGUAUAAUAAAUACUGAGAAGGACAUGAGGAUCACCCAUGUAAAACUCCGUCAGCGAGGAAACUC	16.6 nM	19.4 nM		
UAUUAUCACGAAGGAUAUGCUUACAUGAGGAUCACCCAUGUAUGUAUAUUGAUCCAGCGUUUUGAGCAGAAGGUCGUGAGUAAA	20.1 nM	74.3 nM		
GGUCCACAUGAGGAUCACCCAUGUUAGGAUAUCUCGCCCGAGUCGUUAUGGGCCGGGCAGAGAAGGAAUGUGAA	21.7 nM	20.2 nM		
GGUUGGCGAGGAUAUACAUGAGGAUCACCCAUGUGGUCCUGCGGUGGUGUCGCCCUUUGUAGAAGGCGCGGGUC	59.1 nM	56.6 nM		
GACUUCCGAGGAUAUACAUGAGGAUCACCCAUGUGCUUCAGCAUUUUUUGAUGCAUGGGUAGAAGGCGGUAGUU	261 nM	281 nM		
CCGCUGUGAGGAUAUUAGUAGUAGUCAGAAUAGACUAUUACUGAGAAGGCACAUGAGGAUCACCCAUGUCGCGG	31.2 nM	43.1 nM		
UAAUAAAACGAUCGGCGAUCCAUACAUGAGGAUCACCCAUGUAGAAGGGACUCUACAAAGUAGAGUCAGGAUAUACAAGAUCGA	10 nM	124 nM		
AGAUGUGAACAUGAGGAUCACCCAUGUGACUAGGUUUAUUUCAGAAGGCAUUAAUAGAGAUUAUAUGAGGAUAUGAAGUUUUAA			11.8 nM	7.11 nM

Sequence	apparent Kd [1]	apparent Kd [2]	apparent Kd [3]	apparent Kd [4]
UGGUACUAGGGAGGAUAUGGGAAGAUACAUGAGGAUCACCCAUGUUUAAGGAUGCCGAGAGGCAACUAGAAGGCCCUAGUACCU			851 nM	97 nM
CCUCGACAUGAGGAUCACCCAUGUCAGGAUAUUGUGUUUUGGGUUUUUUACCUUUAGGCAAGAAGGGAUGUGUG	16.4 nM	24.1 nM		
UAUAUGUCAGGAUAUUAGUUGAGGUGGAAUUUAGCCUCAGCUGAGAAGGGACAUGAGGAUCACCCAUGUUCCUC	22.1 nM	241 nM		
GUCCGGCGUGUAGGAUAUGGAUCCGAUUAGGAUCCAGAAGGACAUGAGGAUCACCCAUGUACAUGUAAACAGUCAUCACCGGAC	6.4 nM	7.41 nM		
AAGUCGAGCGUGAGGAUAUCGUUUGAACGACAGAGCGAGAAGGCACAUGAGGAUCACCCAUGUGAUUAAGCUCG	15.6 nM	19.9 nM		
UGAUCUUACAUGAGGAUCACCCAUGUAGGCCAGUAACUAACCAGAAGGCACGUAGAGUACAACAGUGAGGAUAUGGAUGACAUA			9.29 nM	5.95 nM
UUAUUCAGAGGAUAUGCGCAUAGAUAAGACUUUUUUUCUUAACAUGAGGAUCACCCAUGUAGAAGGCUGUAAUU	18.4 nM	18.7 nM		
AUAAUUUUAUAUAUCUAUUUAAUCAGAAGGCAUAACAUGAGGAUCACCCAUGUAAAUUAAUGUUAUGAGGAUAUGAUAUGGUUA	11.3 nM	78 nM		
ACAUGAGGAUCACCCAUGUGAGGAUCACCCAUGUUAUAUUUCAGAAGGCUCGUUUGUUUGAGGAGAGAGGAUAUGGAAUAUAGG	127 nM	84.7 nM		
AUAAAACAUGAGGAUCACCCAUGUAGAAACAUGGGAGGAUAUACAAAGACGAAAGUCAAAGUAGAAGGCCUAAAAG			462 nM	311 nM
AAACACAAACAUGAGGAUCACCCAUGUGGCGAAAGCCUUGGGAGAAGGGCGAUUGCAAAGCAAUCGCAGGAUAUUCGUAUUGUG			370 nM	26.9 nM
ACUACUUAGUGAGGAUAUACAUAAUUUAUAACUGUAGAAGGCACAAACCUCAAUACAUGAGGAUCACCCAUGUGGUAUAUCUAU	188 nM	380 nM		
CAUGUCCUCACAGGAUAUGCACCACUUUGUGGUGCAGAAGGGUGGUAACAUGAGGAUCACCCAUGUGGACAUGAUAUAUUUAAU			523 nM	294 nM
CGAUAUAUGAAGGGCGAAAGCCCACAUGAGGAUCACCCAUGUAGAAGGCGAUCCGCAACGCGGAUCGAGGAUAUAUAGUAUACA	9.48 nM	10.4 nM		
CGUUAUGAUAAAGGAUAUAUAAUAGAUAUACAUGAGGAUCACCCAUGUUACAUGGAUUCAAAUUUAUAGAAGGUUAUCCUAUCG	36 nM	22.6 nM		
CACGGAUAGUAGAAGGGUGACAUGAGGAUCACCCAUGUACACAUGCGUAUUAAAGUAUGUGAUCCACAGGAUAUACUAUCCGUG			776 nM	93.8 nM
UAUCUAUUUAUGGGAUUAGAAUAUGAGGAUAUCAUUUUUUUAUACAUGAGGAUCACCCAUGUUUCUGAGAAGGCAUAUUUAAUA			16.9 nM	5.72 nM
CUGGUUGUCGAGGAUAUGCACCGGCUCGCUGACGCAGAAGGCGACACAUGAGGAUCACCCAUGUCGGUUCGCGA	15.6 nM	31.3 nM		

From the EternaBench riboswitch data
